From PubChem BioAssay
This is a sample that favours compounds with a hit; in the whole collection about 4.3% have one here.
SDO1 yeast rescue: compounds rescuing growth of sdo1-depleted yeast, bone marrow failure model. z-score at 10 µM. S. cerevisiae sdo1-depleted JHY4D growth rescue, OD600 30 h; hits give high values; pdr5 snq2 efflux-pump mutant strain. 140,000 compounds, 0.21% hits;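 active = z-score above 3 at both the 24 hr and the 30 hr optical density reads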
FLuc inh counter: counter-screen for luciferase assay inhibitors: firefly luciferase inhibition; P08659; ATPLite firefly luciferase biochemical luminescence, 10 min; inhibition, % at 10 µM; 200,000 compounds, 1.5% hits;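 active = inhibition above about 50% when tested at 10 µM, limit read from the data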
Target sequence (P08659 whole entry, looked up): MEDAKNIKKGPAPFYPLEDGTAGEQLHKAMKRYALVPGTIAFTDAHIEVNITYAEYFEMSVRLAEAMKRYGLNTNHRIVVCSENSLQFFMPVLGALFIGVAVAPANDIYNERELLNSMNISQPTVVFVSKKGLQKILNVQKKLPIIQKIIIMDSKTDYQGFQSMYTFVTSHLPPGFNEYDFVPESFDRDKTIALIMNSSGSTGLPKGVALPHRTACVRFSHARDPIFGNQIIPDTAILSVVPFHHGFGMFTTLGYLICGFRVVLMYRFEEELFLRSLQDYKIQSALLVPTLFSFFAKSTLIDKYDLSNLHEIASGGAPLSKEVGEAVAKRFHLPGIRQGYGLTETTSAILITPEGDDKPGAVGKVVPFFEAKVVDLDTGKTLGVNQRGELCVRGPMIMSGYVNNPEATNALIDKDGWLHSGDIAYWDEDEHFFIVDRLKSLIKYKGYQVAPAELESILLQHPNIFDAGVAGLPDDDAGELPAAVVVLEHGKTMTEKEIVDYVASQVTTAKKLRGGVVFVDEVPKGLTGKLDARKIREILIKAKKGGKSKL
STAT1 activator: increases IFN-gamma driven STAT1 reporter signal | NIH 3T3 STAT1-luciferase reporter, luminescence; 100% = IFN-gamma alone, no compound | activation (% of control), % at 5.5 µM | 200,000 compounds, 2.6% hits | AID 932;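 active = activation above the screen-wide mean activation plus 3 SD, cut at about 130% in these data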
NF-kB expr up: compounds increasing NF-kB expression in human neuronal cells; fold change at 12.5 µM; NF-kB reporter expression; hits give high values; 190,000 compounds, 1.6% hits; in the data active = fold change above about 3.3
APP 5'UTR act: activates APP 5'UTR luciferase reporter; SH-SY5Y APP 5'UTR luciferase reporter, luminescence; zero percent = DMSO vehicle wells; activation, % at 2 µM; 190,000 compounds, 1% hits;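 active = activation above a set limit, based on mean plus 3 SD of controls, cut at about 140% in these data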
FLuc act counter: firefly luciferase counter-screen for stimulation assays. P08659. ATPlite luciferase biochemical, luminescence, 10 min; 0 = ATP-free wells, 1 = DMSO control. activation factor at 10 µM. 200,000 tested, under 10 active. AID 1027;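 active = luciferase activation factor, scaled between plate controls, of at least 2 with compound at 10 µM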
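Material: Luciferase/luciferin reagent mix; Doses: test compounds dosed from 2 mM stocks in 100% DMSO; Schedule: 10 min incubation after luciferase reagent addition, room temperature; Measured by: luminescence from luciferase reaction; Read-out: luminescence gain marking luciferase activators.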
Of the large screens only hits and unclear results are named; the others gave an inactive call.

Cc1cnc(NC(=O)C2COc3ccccc3O2)s1 (stereo unspecified)	FLuc inh counter 52, APP 5'UTR act 144
O=c1cc(-c2ccccc2)nc2nc(-c3ccco3)[nH]n12	FLuc inh counter 72
N#CCCn1nc(-c2ccccc2)cc1Nc1ccccc1NC(=O)c1cccs1	none
CN(C)/C=C/C(=O)c1cnc(-c2cccc(Cl)c2)s1	STAT1 activator 138 (no result: SDO1 yeast rescue)
Cc1ccc(N/C=C/C(=O)c2sc(-c3ccccc3)nc2C)cc1	none
Cc1ccc(-c2nc(-c3ccccc3)no2)cc1	FLuc inh counter 78, STAT1 activator 148, NF-kB expr up 10
CSc1ccc(/C=N/NC(=O)c2ccccc2Cl)cc1	STAT1 activator 133.4 (no result: SDO1 yeast rescue, NF-kB expr up)
O=C(c1ccc(Cl)cc1)N1CCCCC(Cl)C1=O (stereo unspecified)	none (no result: SDO1 yeast rescue)
CC(C)CN(C)C(=O)CCc1nnc(Cc2cccc(C(F)(F)F)c2)o1	STAT1 activator 133.2 (no result: SDO1 yeast rescue)
COc1cc(NC(=O)c2cc(C)nc3ccccc23)cc(OC)c1OC	none (no result: SDO1 yeast rescue)
CN1C(=O)CSc2ccc(NC(=O)Nc3ccccn3)cc21	STAT1 activator 142
COC(=O)Nc1ccc(OCc2ccccc2)cc1	none
Cc1ccc2nc(-c3ccc(NC(=O)CCS(=O)(=O)c4ccccc4)cc3)sc2c1	NF-kB expr up 3.6
c1ccc2c(c1)nnn1c3ccccc3nc21	STAT1 activator 146.4, NF-kB expr up 5.28, APP 5'UTR act 147.0
CCOC(=O)CCc1c(C)c2ccc(OCC(=O)OC(C)C)cc2oc1=O	none
Cc1ccc(-c2nc(-c3cccnc3)no2)cc1	FLuc inh counter 66, NF-kB expr up 6.3
CS(=O)(=O)NN1C(=O)c2ccccc2NC1c1cccs1 (stereo unspecified)	none (no result: SDO1 yeast rescue)
CC(C)c1ccc2oc(-c3cc(N)ccc3O)nc2c1	FLuc inh counter 93, APP 5'UTR act 158
O=C(Nc1nc2cc3c(cc2s1)OCCO3)c1cccc(N2C(=O)CCC2=O)c1	FLuc inh counter 81 (no result: SDO1 yeast rescue)
Cc1cccc(S(=O)(=O)Nc2ccc(-c3nc4ccc(C)cc4s3)cc2)c1	STAT1 activator 147, APP 5'UTR act 163
O=C(/C=C/c1ccccc1)OCc1cncs1	STAT1 activator 129 (no result: SDO1 yeast rescue)
COc1ccccc1Nc1nnc(SCC2CCCCO2)s1 (stereo unspecified)	FLuc inh counter 86, NF-kB expr up 5.2, APP 5'UTR act 176 (no result: SDO1 yeast rescue)
Cc1ccc(-n2c3nc(=O)[nH]c(=O)c-3cc3c(C)nn(-c4ccccc4)c32)c(C)c1	none
O=C(/C=C/c1ccccc1Cl)Nn1cnc2ccccc2c1=O	none
CCOC(=O)N1CCN(C(=O)CCSc2ccccc2)CC1	STAT1 activator 133.8
O=C(Nc1ccc2oc(-c3ccccc3F)nc2c1)c1ncn[nH]1	FLuc inh counter 53, STAT1 activator 136, NF-kB expr up 5.3, APP 5'UTR act 138
COc1ccc(C(=O)Nc2ccccc2C(N)=O)cc1	FLuc inh counter 74
Cc1ccc(C)c(NC(=O)c2cnn3ccccc23)c1	none
COc1ccc(CCNC(=O)C2CCN(C(=O)c3ccc([N+](=O)[O-])cc3)CC2)cc1	none (no result: SDO1 yeast rescue)
CCOC(=O)c1[nH]c2ccc(OC)cc2c1NC(=O)/C=C/c1ccc2c(c1)OCO2	none
COc1cccc(CN(C)CC(=O)Nc2c(C)cccc2C(C)C)c1	none (no result: SDO1 yeast rescue, NF-kB expr up)
CCOC(=O)c1cnc2ccccc2c1Nc1cccc(C(=O)O)c1	FLuc inh counter 86.1 (no result: SDO1 yeast rescue)
CCOc1ccc(NC(=O)Cc2ccccc2)cc1	STAT1 activator 135
CCOC(=O)c1ccc[n+](CC(=O)c2ccccc2)c1	none (no result: APP 5'UTR act)
CN(C)C(CNC(=O)CNC(=O)c1ccc(Br)cc1)c1ccccc1 (stereo unspecified)	none (no result: SDO1 yeast rescue)
CCOC(=O)c1sc2nc3c(SCC(=O)O)cc(C(=O)c4ccccc4O)cn3c(=O)c2c1C	FLuc inh counter 79 (no result: SDO1 yeast rescue)
COc1cccc(C(=O)NCCC2=CCCCC2)c1	APP 5'UTR act 153
O=C(/C=C/c1cccc([N+](=O)[O-])c1)N1CCOCC1	none
O=C(CCC1CCCCC1)Nc1ccccc1O	NF-kB expr up 6.4
COc1ccc(Cl)cc1-c1nc(-c2ccc(NC(=O)c3cccs3)cc2)no1	STAT1 activator 129
CC(C)Oc1ccc(C(=O)NC2(C(F)(F)F)N=C3SCCN3C2=O)cc1 (stereo unspecified)	none
O=c1oc(-c2ccco2)nc2sc3c(c12)CCCC3	FLuc inh counter 79.1
CCC(=O)Nc1cc(C(=O)OCC(=O)c2ccccc2)ccc1C	STAT1 activator 144
CCC(CO)n1c(=S)[nH]c2cc(OC)c(OC)cc2c1=O (stereo unspecified)	none (no result: SDO1 yeast rescue)
C=CCOc1ccc(/C=C/C(C)=N\O)cc1	FLuc inh counter 60.9, STAT1 activator 131.9, NF-kB expr up 4.19
Cc1ccccc1-c1noc(-c2cccs2)n1	STAT1 activator 143
CC(=O)Nc1ccc(N2CCc3c(C)c(C#N)c4nc5ccccc5n4c32)cc1	none
